T cruzi inh = inhibitors of intracellular T. cruzi growth, primary screen, luminescence, NIH3T3 host cells; T. cruzi beta-gal in NIH3T3, 90 h; inhibition, % (test concentration not listed); 1.4% of 300,000 active;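 active means mean inhibition across valid replicates above about 55%, limit read from the data; inconclusive means mean below that limit but half or more replicates reach it; inactive means mean below it, under half of replicates reach it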;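 further: signal also drops with host cell toxicity which is not excluded here; 0% = plate median of DMSO wells and 100% = zero luminescence signal; higher percent means less beta-gal luminescence so fewer parasites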
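compound dosing = single 50 nL compound addition per well in DMSO | material = NIH/3T3 host cells with β-galactosidase reporter T. cruzi | input = 5,000 host fibroblasts per well | timing = ≥90 h infection period, 3 h prior cell attachment | read-out basis = percent inhibition of parasite-derived β-gal signal | detection = GalScreen β-gal luminescence, detergent lysis, 60 min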
Mdm2 MdmX PPI = inhibitors of human Mdm2-MdmX association, primary screen, cell-based, luminescence, split luciferase, SaOS-2, uHTS. inhibition, % at 8 µM. 3% of 330,000 active. SaOS-2 split-luciferase Mdm2/MdmX complementation. Protein Mdm4 (Homo sapiens) + E3 ubiquitin-protein ligase Mdm2 (Homo sapiens), …;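 active means inhibition of at least 50% at 8 µM in the primary screen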
Target sequence (O15151 whole entry, looked up): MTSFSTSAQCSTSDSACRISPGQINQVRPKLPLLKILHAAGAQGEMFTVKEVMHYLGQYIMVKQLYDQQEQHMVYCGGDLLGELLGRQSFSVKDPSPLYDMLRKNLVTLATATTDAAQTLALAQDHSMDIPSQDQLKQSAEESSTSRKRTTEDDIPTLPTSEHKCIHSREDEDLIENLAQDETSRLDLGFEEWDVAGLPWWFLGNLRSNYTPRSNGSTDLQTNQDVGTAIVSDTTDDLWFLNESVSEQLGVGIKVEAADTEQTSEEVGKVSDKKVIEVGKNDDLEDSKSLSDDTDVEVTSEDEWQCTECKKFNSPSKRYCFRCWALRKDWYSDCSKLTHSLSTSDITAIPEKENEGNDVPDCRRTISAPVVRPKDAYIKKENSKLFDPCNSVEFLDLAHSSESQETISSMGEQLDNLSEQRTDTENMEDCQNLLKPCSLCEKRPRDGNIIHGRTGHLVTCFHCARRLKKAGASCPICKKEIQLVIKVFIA
Target sequence (Q00987 whole entry, looked up): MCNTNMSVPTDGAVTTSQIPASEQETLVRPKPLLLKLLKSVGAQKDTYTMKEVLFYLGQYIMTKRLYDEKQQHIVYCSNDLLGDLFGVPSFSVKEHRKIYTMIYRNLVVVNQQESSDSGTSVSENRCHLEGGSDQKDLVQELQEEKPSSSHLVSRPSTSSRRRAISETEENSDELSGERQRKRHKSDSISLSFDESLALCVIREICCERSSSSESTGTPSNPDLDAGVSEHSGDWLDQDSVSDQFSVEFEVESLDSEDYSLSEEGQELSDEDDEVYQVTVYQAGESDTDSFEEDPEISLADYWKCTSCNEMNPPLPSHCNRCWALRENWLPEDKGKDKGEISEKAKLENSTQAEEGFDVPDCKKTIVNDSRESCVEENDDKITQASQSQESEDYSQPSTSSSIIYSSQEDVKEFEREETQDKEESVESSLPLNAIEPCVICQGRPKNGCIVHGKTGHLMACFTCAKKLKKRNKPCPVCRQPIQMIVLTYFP
aSyn 5UTR inh = MLPCN primary screen, SNCA 5' untranslated region | alpha-synuclein 5'UTR reporter, inhibitor activity | 0.82% of 300,000 active | inhibition, % (tested at 7.5 µM); in the data active means inhibition above about 60%; inconclusive means no clear call, values can overlap the other calls;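 further: H4 neuroglioblastoma cells stably carrying SNCA 5'UTR luciferase fusion; 0% = DMSO wells and 100% = positive control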
CSC inhib = cancer stem cell viability inhibitors, primary screen, luminescence | cancer stem cell-like cells viability | inhibition, % at 7.5 µM | 1.1% of 300,000 active | AID 2717, 2010; in the data active means inhibition above about 75%; inconclusive means no clear call, values can overlap the other calls; tested in HMLE shEcad cells
SKKanGAS inh = S. pyogenes SKKanGAS growth inhibitors in kanamycin, primary screen, streptokinase expression inhibitor project, SKKanGAS strain, BacTiter-Glo luminescence; inhibition, % at 7.5 µM; 6 h; 1.3% of 300,000 active;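 active means mean replicate score, as percent of positive control median, at least 50; inconclusive means mean below 50 but one replicate at or above 50; inactive means mean and every replicate below 50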;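 further: strain carries kanamycin resistance gene driven by streptokinase promoter and grows in 40 µg/ml kanamycin; loss of luminescence reflects streptokinase promoter inhibition or plain growth inhibition; 0% = median of DMSO wells and 100% = positive control at its reference dose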
Mdm2-MdmX conf = Mdm2-MdmX complex disruptors, retested hits, confirmation, luminescence, single concentration; Mdm2-MdmX binding, luminescent assay; 55% of 10,000 active; shares compounds with Mdm2 MdmX PPI; inhibition, % at 8 µM; in the data active means inhibition above about 40%
Full FLuc ctr = full-length luciferase signal inhibition, confirmation, counter-screen for Mdm2/MdmX interaction inhibitor project, cell-based, single concentration, SaOS-2; AID 504607, 2011; shares compounds with Mdm2 MdmX PPI; inhibition, % at 8 µM; SaOS-2 full-length luciferase counterscreen, luminescence; 77% of 6,200 active;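 active means mean inhibition at 8 µM reaching about 37%, which flags the compound as non-specific, limit read from the data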;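 further: p53-null SaOS-2 cells with luciferase driven by a doxycycline-inducible promoter; compound on cells about two nights before reading with doxycycline added after day one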
Active calls of the source: *; ? = inconclusive; nt = not tested or not shown; + = active, no number. Compounds with a hit are over-represented: about 5.4% of the library has one in this group of screens.

SMILES	T cruzi inh	Mdm2 MdmX PPI	aSyn 5UTR inh	CSC inhib	SKKanGAS inh	Mdm2-MdmX conf	Full FLuc ctr
N=c1c2c(ncn1Cc1ccco1)Oc1c(ccc3ccccc13)C2c1ccccc1 (stereo unspecified)	-10.5	70.5*	-25.0	101.6*	21.8	69.5*	54.8*
CCOCCn1c(=O)c2c(nc3n2CCCN3CCc2ccccc2)n(C)c1=O	-22.3	7.0	11.9	25.2	0.5	nt	nt
CCOc1ccc(OCC(=O)N(CCC2=CCCCC2)c2c(N)n(Cc3ccccc3)c(=O)[nH]c2=O)cc1	1.6	68.2*	25.0	75.8*	4.3	56.1*	91.6*
Cc1sc2nc(SCC(=O)NCc3ccco3)n(CCc3ccccc3)c(=O)c2c1C	40.5	62.9*	7.6	0.4	-0.2	25.1	nt
Cc1onc(-c2ccccc2Cl)c1C(=O)O/N=C(\N)c1ccc([N+](=O)[O-])o1	35.1	60.4*	-35.2	3.0	5.2	39.5	70.5*
CSc1ccc(Cl)c(C(=O)Nc2ccc(OCC(N)=O)cc2)c1	-0.4	-3.0	15.3	6.1	1.3	nt	nt
COc1ccccc1CN1CC(C(=O)NCc2nc3ccccc3n2C)CCC1=O (stereo unspecified)	-0.6	21.6	-16.8	-13.6	5.1	nt	nt
Cc1ccc2occ(/C=N/NC(=O)c3ccccc3O)c(=O)c2c1	6.6	80.7*	25.0	-7.4	-3.0	65.6*	45.8*
CCN(CC)C(=O)c1cc(Cl)ccc1NC(=O)c1ccco1	6.3	-17.6	-19.1	-4.7	5.6	nt	nt
CC1CC(C)CN(C(=O)/C=C/c2ccc(S(=O)(=O)N3CCOCC3)cc2)C1 (stereo unspecified)	nt	1.0	nt	-8.2	nt	nt	nt
O=C(CSc1nc2ccccc2c(=O)n1-c1ccccc1)N1CCc2ccccc21	4.7	54.9*	20.0	-0.6	-0.8	68.0*	80.6*
O=C(Cc1cccc2ccccc12)NCC(=O)N1CCN(Cc2cccc(C(F)(F)F)c2)CC1	nt	8.6	nt	19.2	nt	nt	nt
O=C(c1ccc2c(c1)OCCO2)C1CCN(C(=O)Nc2ccccc2F)CC1	-4.7	-12.2	8.5	nt	-16.1	nt	nt
COc1cccc(C(=O)Oc2c(Br)cc(Br)cc2/C=N/NC(=O)c2cc(C)[nH]n2)c1	61.2*	59.4*	64.3*	56.1	28.1	55.4*	20.3
COc1cc(OC)c2ccc(=O)oc2c1C(CCN1CCCC(C)C1)c1ccc(N(C)C)cc1 (stereo unspecified)	27.9	-0.3	28.0	13.7	6.8	nt	nt
CNc1c([N+](=O)[O-])cnn1-c1ccc(F)cc1	-6.6	11.0	20.1	-10.7	0.3	nt	nt
COc1ccc2cc(C3(C)NC(=O)N(CC(=O)NCC(F)(F)F)C3=O)ccc2c1 (stereo unspecified)	-11.4	16.4	17.2	-12.1	-7.0	nt	nt
CCOc1ccc(Oc2ccc(NC(=O)CSc3nncn3C)cc2)cc1	nt	-5.5	nt	nt	nt	nt	nt
O=C(NCc1ccccc1Cl)c1nnc(CS(=O)(=O)c2ccccc2)o1	3.5	-25.3	-0.2	-14.5	0.6	nt	nt
NC(=O)[C@H]1CC2(CC(c3cccc(NC(=O)COc4ccc(Cl)cc4)c3)=NO2)CN1C(=O)CC(c1ccccc1)c1ccccc1 (stereo partly specified)	49.5	53.7*	16.6	-8.1	43.8	23.6	nt
Cc1cccc(NC(=O)[C@H](Cc2c[nH]c3ccccc23)NC(=O)[C@@H]2Cc3ccccc3CN2)c1	12.9	95.4*	31.6	42.2	4.5	79.1*	26.6
CC(=O)c1ccc(Oc2ncnc(N)c2[N+](=O)[O-])cc1	-16.5	60.2*	53.1	6.6	-6.9	60.3*	45.0*
CCN(CC)CCOc1ccc2c(c1)C(=NO)c1cc(OCCN(CC)CC)ccc1-2	48.9	95.8*	8.1	68.7	-8.2	90.5*	43.9*
CCc1ccc(/C=C/c2c[nH]c3ccccc23)[n+](CC)c1	40.4	53.4*	9.8	18.0	-1.5	44.0*	58.9*
COc1cc(C(C)=O)ccc1OCC(=O)NCC(c1ccc(F)cc1)N1CCOCC1 (stereo unspecified)	nt	0.2	nt	-14.2	nt	nt	nt
SMILES	T cruzi inh	Mdm2 MdmX PPI	aSyn 5UTR inh	CSC inhib	SKKanGAS inh	Mdm2-MdmX conf	Full FLuc ctr
Cc1ccc(C)c(OCCC(=O)Nc2ccccc2C(=O)NC2CC2)c1	nt	13.4	nt	nt	nt	nt	nt
Cn1nc(C(F)(F)F)c(-c2ccc(Br)cc2)c1NC(=O)Nc1ccc(F)cc1F	47.4	90.7*	16.4	61.8	39.9	50.4*	39.4*
CC(=O)c1sc(NC(=O)c2ccccc2)nc1-c1ccccc1	-7.7	-167.7	-139.0	21.8	3.9	nt	nt
CC(C)(C)OC(=O)NCCc1nnc(S(=O)(=O)Cc2ccc(Cl)cc2Cl)o1	-13.0	76.8*	4.3	?	30.7	59.0*	5.2
CCOCCCNC(=O)CCN1C(=O)c2ccccc2Sc2ncccc21	-4.8	-9.2	3.9	-8.1	3.6	nt	nt
COc1ccc(OC)c(C2=NS(=O)(=O)N(C)C(C(=O)Nc3ccc(F)cc3F)=C2)c1	9.0	-2.5	-4.4	3.1	5.0	nt	nt
O=C(Nc1cccnc1)Nc1cc(Cl)cc(Cl)c1	25.3	50.2*	-13.3	35.9	?	6.0	nt
COc1cccc(C2CC(c3cccs3)=NN2C(=O)CSc2nc3ccccc3s2)c1OC (stereo unspecified)	13.3	23.5	9.1	-6.7	4.7	nt	nt
O=S(=O)(Nc1ccc(-n2cccc2)cc1)c1ccc(F)cc1	1.5	21.8	-5.3	6.9	-2.9	nt	nt
CCc1sc(C(=O)Nc2nc(-c3ccccn3)cs2)cc1C	nt	64.3*	nt	48.6	nt	40.3*	37.0*
CCOC(=O)c1c(C)sc2c1N(C(=O)CCl)c1cc(Cl)ccc1S2	26.9	100.3*	42.1	129.8*	-2.7	77.4*	46.6*
CCN1C(=O)c2ccccc2Sc2ccc(C(=O)NCCCN3CCCCC3)cc21	42.9	50.7*	19.4	4.5	13.4	9.9	nt
CCN(CC)CCNC(=O)c1ccc(NC(=O)c2cn(-c3ccccc3)nc2-c2cccs2)cc1	45.7	98.2*	-6.9	33.1	-4.4	63.7*	52.7*
COc1cccc(CCNC(=O)CCc2nnc(-c3cc(C)oc3C)o2)c1	-14.0	20.4	-17.5	-6.3	-2.3	nt	nt
COc1ccc(Nc2nc(-c3cccs3)nc3ccccc23)cc1S(=O)(=O)N1CCOCC1	54.6*	85.5*	-4.4	38.1	29.8	82.4*	57.2*
NC(=S)NN=C1c2ccccc2-c2ccccc21	25.7	23.2	-12.9	2.2	3.8	nt	nt
Cn1ncc2c(Nc3ccc(Br)cc3)nc(Nc3ccc(Br)cc3)nc21	33.3	60.2*	-6.1	103.3*	106.0*	26.3	nt
CN(C)c1ccc(C2C=C(c3ccc(Cl)cc3OC(F)F)Nc3ncnn32)cc1 (stereo unspecified)	27.4	66.4*	-4.4	58.3	87.5*	54.4*	49.2*

Screens deposited in PubChem BioAssay by several laboratories.
